High-throughput results from PubChem.
Hits are enriched below; roughly 3.7% of the tested compounds scored in any of these assays.
Kir21 block – blocks the mouse Kir2.1 inward-rectifier potassium channel; hit rate 0.85% among 310,000; P35561; HEK293-Kir2.1, FluxOR thallium flux fluorescence; active compounds read low; B-score at 10 µM;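 active means fluorescence ratio B-score at or below minus 3 SD of library scores, with starting-brightness B-score within 2 SD, cut at about -4.2 in these data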;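 further: channel flux triggered by added potassium and thallium sulfate stimulus; B-score of peak minus minimum fluorescence over baseline after thallium stimulus; more negative B-score means stronger Kir2.1 block with less thallium influx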
KCNQ1 act – human KCNQ1 channel potentiation or activation | P51787 | CHO-K1 KCNQ1, thallium flux FluxOR fluorescence; active compounds read high | B-score at 10 µM | hit rate 0.35% among 310,000;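 active means fluorescence ratio B-score, a plate-corrected score, at least three library SD, with initial intensity B-score within 5 SD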
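Doses: Single concentration per compound, DMSO matched to controls | Test system: KCNQ1-transfected CHO-K1 cells | Timing: 90 min dye loading and 20 min compound exposure, both at room temperature | Measured by: Kinetic FluxOR thallium fluorescence, 10-s 1-Hz baseline, 110-s post-stimulus read | Medium: Assay buffer with matched DMSO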
KCNQ1 block – inhibitors of human KCNQ1 potassium channel; hit rate 1.3% among 310,000; B-score at 10 µM; CHO-K1 KCNQ1, FluxOR thallium flux fluorescence; active compounds read high; P51787;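 active means compounds whose thallium flux B-score, printed positive for inhibition, exceeds three library SD while starting fluorescence stays within three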;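 further: channel opened by potassium depolarization with thallium stimulus after 20 min compound exposure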
hERG rescue – hERG (human) protection from proarrhythmic block; Q12809; CHO-hERG, FluxOR thallium flux, dofetilide IC70 present; activation (rescue from dofetilide block), less the hit threshold, % at 10 µM; hit rate 0.51% among 310,000; AID 1511;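 active means activation above the mean of controls blocked by dofetilide plus 5 SD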;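 further: thallium influx through hERG after potassium depolarization seen as dye fluorescence rise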
Target sequence (Q12809 whole entry, looked up): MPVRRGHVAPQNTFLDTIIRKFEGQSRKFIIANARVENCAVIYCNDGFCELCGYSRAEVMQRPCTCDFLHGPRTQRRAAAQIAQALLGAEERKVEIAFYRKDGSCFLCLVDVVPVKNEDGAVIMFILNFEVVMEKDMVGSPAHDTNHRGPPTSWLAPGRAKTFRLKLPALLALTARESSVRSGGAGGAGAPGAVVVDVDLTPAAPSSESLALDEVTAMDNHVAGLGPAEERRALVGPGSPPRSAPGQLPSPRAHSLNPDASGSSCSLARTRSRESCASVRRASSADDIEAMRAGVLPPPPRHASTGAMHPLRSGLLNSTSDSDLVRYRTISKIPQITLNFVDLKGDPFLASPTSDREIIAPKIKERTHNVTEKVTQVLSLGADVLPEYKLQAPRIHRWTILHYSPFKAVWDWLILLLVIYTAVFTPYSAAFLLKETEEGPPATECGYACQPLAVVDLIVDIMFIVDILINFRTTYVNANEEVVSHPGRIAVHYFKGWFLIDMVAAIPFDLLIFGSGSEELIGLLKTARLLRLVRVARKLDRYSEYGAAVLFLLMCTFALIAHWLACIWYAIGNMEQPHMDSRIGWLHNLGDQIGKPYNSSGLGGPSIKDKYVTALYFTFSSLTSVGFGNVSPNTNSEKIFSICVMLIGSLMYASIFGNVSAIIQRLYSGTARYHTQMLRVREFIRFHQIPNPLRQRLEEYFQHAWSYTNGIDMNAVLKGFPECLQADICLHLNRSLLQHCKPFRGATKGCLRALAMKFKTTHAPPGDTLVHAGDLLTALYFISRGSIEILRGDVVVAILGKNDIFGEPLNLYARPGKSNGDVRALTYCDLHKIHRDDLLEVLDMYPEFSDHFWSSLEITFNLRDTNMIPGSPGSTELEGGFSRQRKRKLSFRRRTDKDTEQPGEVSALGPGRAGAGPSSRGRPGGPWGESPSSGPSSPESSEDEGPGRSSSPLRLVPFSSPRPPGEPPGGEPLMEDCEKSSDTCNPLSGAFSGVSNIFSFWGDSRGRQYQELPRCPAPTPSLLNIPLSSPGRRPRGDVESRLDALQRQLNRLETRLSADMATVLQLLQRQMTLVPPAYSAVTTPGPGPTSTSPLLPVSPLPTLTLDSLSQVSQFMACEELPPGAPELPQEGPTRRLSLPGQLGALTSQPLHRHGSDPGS
KCNK3 inh – human KCNK3 channel inhibition, primary screen | hit rate 0.84% among 340,000 | O14649 | CHO-KCNK3 thallium flux, FluxOR fluorescence; active compounds read low | AID 602410 | B-score at 10 µM;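 active means B-score under library mean minus 4 SD, starting fluorescence ratio at most library mean plus 5 SD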;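 further: more negative B-score means stronger inhibition of thallium flux through KCNK3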
KCNK9 block – human KCNK9 channel inhibition. Q9NPC2. HEK293 KCNK9, FluxOR thallium flux fluorescence; active compounds read low. B-score at 10 µM. hit rate 1.2% among 310,000. AID 488922;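 active means ratio B-score over 3 SD below the library mean, with starting fluorescence within 5 SD of its mean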;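 further: negative B-score means less thallium flux so channel inhibition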
* marks the source's active call; other numbers are inactive results; i = inactive; · = no result given.

SMILES	Kir21 block	KCNQ1 act	KCNQ1 block	hERG rescue	KCNK3 inh	KCNK9 block
O=[N+]([O-])c1ccc(Sc2nccn2Cc2ccccc2)cc1	-4.96*	i	i	-14.9	i	i
O=C(Nc1cc(Sc2nc3ccccc3s2)cc([N+](=O)[O-])c1)c1ccccc1	-0.05	i	11*	-22.8	i	i
OCCN1CCN(CC/C=C2/c3ccccc3Sc3ccc(C(F)(F)F)cc32)CC1	-5.41*	i	i	-19.0	i	i
CC(C)C(=O)O/N=C(\N)c1ccc(Oc2ccc(Cl)cc2)c([N+](=O)[O-])c1	0.02	i	i	-10.5	i	i
CCC(C)Nc1nc(N)c([N+](=O)[O-])c(Nc2ccccc2OC)n1 (centres undefined)	0.38	i	i	-4.9	i	-7.93*
Brc1cnc2nc(SC/C=C/c3ccccc3)[nH]c2c1	0.16	i	i	-7.5	i	i
Cc1ccc2nc(N(CCCN(C)C)C(=O)CCc3ccccc3)sc2c1	-5.61*	i	i	-22.2	i	i
COc1ccccc1N(Cc1ccccc1)S(=O)(=O)c1cccc(C(=O)O)c1	0.53	i	i	-4.5	i	i
CCCc1nc2oc3c(NCCN(C)C)ncnc3c2c2c1CCCC2	-0.53	8*	i	-7.1	i	i
Cc1ccc(S(=O)(=O)n2c(CN3CCCC(C)C3)nc3ccccc32)cc1 (centres undefined)	0.41	i	i	-1.2	i	-7.46*
CC(=O)c1c(C)[nH]c(C(=O)CSc2nnc(C)s2)c1C	-0.01	i	i	-6.2	i	i
C=CCN(C(=O)C1CSC2(C)CCC(=O)N12)c1nc(-c2ccccc2)cs1 (centres undefined)	0.89	i	6*	-5.5	i	i
Cc1ccc(NC(=O)CC(N)=S)cc1	0.59	i	i	-9.7	i	i
CCOCCCNC(=O)c1oc2ccc3c(c2c1C)C(O)CC(C)(C)O3 (centres undefined)	1.03	i	i	-1.6	i	i
CCCC(c1nnnn1CS(=O)(=O)c1ccc(C)cc1)N1CCN(CC)CC1 (centres undefined)	0.58	i	i	0.4	i	i
CCCCN(CC)C(=O)CSc1nc2c(sc(=S)n2-c2ccc(OCC)cc2)c(=O)[nH]1	2.21	i	8*	-19.2	i	i
CCOc1ccccc1NC(=S)NC(=O)c1ccco1	-0.24	11*	i	1.0	i	i
C[C@H](NC(=O)c1nc[nH]c1C(=O)N1CCc2ccccc2C1)C(=O)OCc1ccccc1	-0.02	i	6*	-20.2	i	i
CC(C)Cn1c(-c2ccccc2)nc2ccccc2c1=O	-3.54	i	i	-9.7	i	i
COc1cc(C(=O)N/N=C(\C)c2ccc(NC(=O)Cc3ccccc3)cc2)ccc1O	-0.47	i	i	-9.5	i	i
N#C/C(=C\c1ccccc1)C(=O)N(c1ccccn1)C1CCCCC1	-10.5*	i	i	-15.4	i	i
Cn1cnnc1Sc1ccc(C(=O)NCCC(c2ccccc2)c2ccccc2)cc1[N+](=O)[O-]	-0.93	i	10*	-9.7	i	i
COc1ccc(NC(C)=O)cc1S(=O)(=O)N1CCn2cccc2C1C (centres undefined)	·	·	·	·	i	·
CN(C)CC(O)COc1cccc(OCC(O)CN(C)C)c1 (centres undefined)	-0.19	i	i	-5.2	i	i
CCCNC(=O)c1c(O)c2cccc3c2n(c1=O)CCC3	0.15	i	i	-6.8	i	i
SMILES	Kir21 block	KCNQ1 act	KCNQ1 block	hERG rescue	KCNK3 inh	KCNK9 block
COc1ccc(N2CCN(C(=S)NC(=O)c3cccs3)CC2)c([N+](=O)[O-])c1	0.05	13*	i	-7.5	i	i
S=c1[nH]nc(CNc2cccc(Cl)c2)o1	-0.74	i	i	-8.6	i	i
CC1Cc2ccccc2N1C(=S)NC(=O)c1ccco1 (centres undefined)	-0.25	i	i	6.7*	i	i
OCC(O)C1OC(c2ccccc2)OC(CO)C1O (centres undefined)	·	·	·	·	i	·
Cc1ccc2nc3c(c(Nc4ccc(O)cc4)c2c1)CCC3	0.46	i	i	-11.1	i	i
Cc1cc(/C=C(/C#N)c2nc3ccccc3[nH]2)c(C)n1-c1cccc([N+](=O)[O-])c1	0.88	i	8*	-6.3	i	i
CN(C(=S)NCCN1CCOCC1)C(c1ccccc1)c1ccccc1	0.13	i	i	-1.1	i	i
CC(=O)Nc1ccc(S(=O)(=O)Nc2ccccc2C(=O)N2CCCC2)cc1	0.02	i	i	-9.3	i	i
CC(=O)Nc1ccc(C2=NN(c3ccccc3)C(c3ccccc3)C2)cc1 (centres undefined)	0.01	i	i	-1.0	i	-6.75*
Clc1ccccc1CN1CCN(/N=C/C=C/c2ccco2)CC1	-0.84	i	i	-7.4	i	i
CC1CC(C)C[N+](=C2C=C(N3CCCC3)CC(C)(C)C2)C1 (centres undefined)	-5.82*	i	8*	-17.1	i	i
COCCNC(=O)C12CC3CC(C1)CC(c1ccccc1)(C3)C2	-0.04	i	i	-8.7	i	i
Oc1ccccc1CN1CCCN(Cc2ccccc2O)C1	-3.71	i	i	5.0*	i	i
CCCCNC(=O)c1sc(=S)n2c1[nH]c(=O)c1ccc(C(=O)NCCc3ccc(OC)c(OC)c3)cc12	-2.38	i	i	-20.1	-10.3*	i
Cc1noc(/C=C/N(C)C)c1S(=O)(=O)N(C)Cc1ccc(F)cc1	0.69	i	i	-8.5	i	i
O=C(NCc1ccccc1)C(=O)Nc1nc(C23CC4CC(CC(C4)C2)C3)cs1	-0.03	10*	i	17.5*	i	i
CCN(CC)C(=O)c1cccc(NC(=O)CC23CC4CC(CC(C4)C2)C3)c1	0.66	i	i	-4.8	i	i
NC(N)=NN=C(c1ccc(F)cc1)c1ccc(C(F)(F)F)cc1	·	·	·	·	i	·
COC(=O)C1=C(C)N(Cc2ccccc2)C(=NCCCCO)N[C@H]1c1ccccc1	-4.56*	i	i	-3.8	·	i
CCC(=O)OCc1c(C(F)(F)F)nn(C)c1Sc1ccc(Cl)cc1	-4.91*	i	i	-18.6	i	i
CCCCCCn1c(N2CCN(c3cccc(Cl)c3)CC2)nc2c1c(=O)[nH]c(=O)n2C	-0.31	i	i	-3.3	i	-7.61*
